# In PMC6753935 (Journal of Clinical and Translational Science, 2019):
# Where two headings read alike, the source gives them in different places.
# Key:
# αIIbβ3 = αIIbβ3 (Homo sapiens, UniProt P05106+P08514); assay type: cell-based; settings: five donors, p < 0.0001
# [1] = tested on: platelets in platelet-rich plasma (PRP); experiment: Light transmission platelet aggregation, RUC-4 IC50 in NHP PRP; assay type: cell-based, cynomolgus monkey (Macaca fascicularis); settings: read-out: RUC-4 IC50 for platelet aggregation in NHP, mean ± SD; 5 µM ADP, citrated PRP, initial slope, 4 animals
# [2] = Pharmacokinetics: RUC-4 whole blood concentrations after IM, SC; assay type: in vivo, cynomolgus monkey (Macaca fascicularis); settings: for Bioavailability: compared to IV
# Summary of the method: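 Six male monkeys (two per dose: 1, 1.93, 3.86 mg/kg) received single IV, IM or SC injections (0.064 ml/kg; SC into the abdomen). Repeat arms spanned ~6 months with washout. Blood was sampled pre-dose and at 5–270 min, plus 1 min post-IV. Whole-blood levels measured by LC-MS/MS (HILIC; quadratic curve 5–5000 ng/ml). Non-compartmental analysis; bioavailability relative to IV.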
# [3] = Clinical pathology: complete blood counts; assay type: in vivo, cynomolgus monkey (Macaca fascicularis); settings: arms 1, 2 and 5
# Summary of the method: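 Same six male monkeys, dosed IM, IV or SC across five arms. EDTA blood for complete counts was drawn pre-dose and at 30, 120 and 270 min post-dose in arms 1–2. Sampling was pre-dose and 15 min in arm 3, 45 min in arm 4, and 120 min in arm 5. Hematocrit and platelet count were recorded.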
# [4] = tested on: human platelets in platelet-rich plasma (PRP); experiment: In vitro platelet aggregation in PRP of healthy human volunteers; assay type: cell-based
# Summary of the method: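 Healthy donors' venous blood was anticoagulated with citrate (0.38% final), PPACK (0.1 or 0.3 mM final) or heparin (15.8 USP U/ml). PRP was spun at 650 × g for 4 min at room temperature. Aspirin 0.83 mM final for 10 min, then test compound (0.01–3 µM final) for 20 min. Aggregation induced by arachidonic acid 1.5 mM or ADP 5 µM. IC50 from initial-slope inhibition by Hill-equation fit.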
# [5] = tested on: platelets in platelet-rich plasma (PRP); experiment: ADP-induced platelet aggregation in PRP from NHPs dosed with RUC-4 IM; assay type: in vivo, cynomolgus monkey (Macaca fascicularis)
# Summary of the method: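 Six adult male monkeys (3.6–4.8 y; two per dose) got a single unsedated IM injection (0.064 ml/kg) at 1, 1.93 or 3.86 mg/kg. Citrated blood was drawn pre-dose and at 30, 120 and 270 min, plus ~27 h at the top dose. PRP was adjusted to 3 × 10^5/μl with PPP. Light-transmission aggregation at 37°C with stirring, 5 µM ADP. Percent inhibition of the initial slope versus untreated sample.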
# Sequence of αIIbβ3 (P08514 32-887 limits assumed): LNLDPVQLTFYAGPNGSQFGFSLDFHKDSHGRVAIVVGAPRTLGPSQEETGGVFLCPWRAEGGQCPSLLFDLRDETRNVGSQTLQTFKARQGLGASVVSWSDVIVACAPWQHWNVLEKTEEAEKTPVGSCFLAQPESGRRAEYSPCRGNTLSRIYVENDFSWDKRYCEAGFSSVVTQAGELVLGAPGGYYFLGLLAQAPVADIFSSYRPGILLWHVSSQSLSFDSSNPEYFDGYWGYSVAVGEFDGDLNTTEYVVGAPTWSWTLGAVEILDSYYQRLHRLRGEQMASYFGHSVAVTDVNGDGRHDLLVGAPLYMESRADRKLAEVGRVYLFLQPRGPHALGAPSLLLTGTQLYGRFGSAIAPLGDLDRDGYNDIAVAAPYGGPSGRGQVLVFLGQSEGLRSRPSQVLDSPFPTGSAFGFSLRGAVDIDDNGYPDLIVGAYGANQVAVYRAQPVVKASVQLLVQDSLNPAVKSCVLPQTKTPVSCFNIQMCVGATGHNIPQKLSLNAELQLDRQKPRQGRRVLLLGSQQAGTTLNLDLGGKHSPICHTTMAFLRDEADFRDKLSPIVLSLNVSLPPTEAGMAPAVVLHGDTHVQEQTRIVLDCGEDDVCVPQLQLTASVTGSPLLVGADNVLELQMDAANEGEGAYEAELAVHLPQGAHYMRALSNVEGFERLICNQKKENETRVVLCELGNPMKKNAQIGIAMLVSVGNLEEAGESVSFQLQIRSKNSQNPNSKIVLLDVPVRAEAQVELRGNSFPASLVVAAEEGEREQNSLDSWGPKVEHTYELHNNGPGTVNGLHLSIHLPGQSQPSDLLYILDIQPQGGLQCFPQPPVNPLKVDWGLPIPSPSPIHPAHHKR
# Sequence of αIIbβ3 (P08514 891-1039 partner limits assumed): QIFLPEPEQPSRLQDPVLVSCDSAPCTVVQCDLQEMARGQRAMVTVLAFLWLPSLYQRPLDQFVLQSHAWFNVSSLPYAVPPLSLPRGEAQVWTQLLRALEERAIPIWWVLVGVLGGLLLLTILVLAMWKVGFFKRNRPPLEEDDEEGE
# Sequence of αIIbβ3 (P05106 27-788): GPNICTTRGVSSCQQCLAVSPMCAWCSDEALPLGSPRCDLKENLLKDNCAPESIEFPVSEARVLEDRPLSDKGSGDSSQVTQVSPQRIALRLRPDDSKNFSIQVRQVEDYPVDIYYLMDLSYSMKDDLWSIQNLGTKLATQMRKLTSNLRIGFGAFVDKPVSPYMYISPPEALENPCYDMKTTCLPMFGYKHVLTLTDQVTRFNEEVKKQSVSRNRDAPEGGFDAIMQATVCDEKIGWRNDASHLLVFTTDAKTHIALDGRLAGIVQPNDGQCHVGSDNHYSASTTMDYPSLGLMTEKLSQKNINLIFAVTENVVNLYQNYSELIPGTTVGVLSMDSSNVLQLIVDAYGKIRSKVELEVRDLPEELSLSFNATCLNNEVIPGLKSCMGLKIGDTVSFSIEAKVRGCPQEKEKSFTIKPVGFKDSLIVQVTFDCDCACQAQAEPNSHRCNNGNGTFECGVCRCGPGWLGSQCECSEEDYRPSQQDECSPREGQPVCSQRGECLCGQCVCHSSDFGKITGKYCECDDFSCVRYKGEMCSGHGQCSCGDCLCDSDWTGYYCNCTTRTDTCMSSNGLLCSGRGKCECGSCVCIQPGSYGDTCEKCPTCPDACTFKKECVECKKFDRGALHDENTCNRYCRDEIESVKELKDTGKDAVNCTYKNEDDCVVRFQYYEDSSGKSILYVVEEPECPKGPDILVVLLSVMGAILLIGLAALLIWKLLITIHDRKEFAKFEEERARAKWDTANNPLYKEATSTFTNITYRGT
smiles,measurement,setting,value
NCC(=O)Nc1cncc(-c2nn3c(=O)cc(N4CCNCC4)nc3s2)c1 [RUC-4],Average correlation between inhibition of platelet aggregation and inhibition of PAC-1 binding,αIIbβ3,0.96
same,IC50,[1],807 ± 231 nM
same,Clinical observations,"IM, similar at all doses, all animals","some minor bruising and red, raised areas limited to site of injection (thigh) or venipuncture"
same,Clinical observations,"IV 1.93 mg/kg, one animal in arm 2",minor nose and gingival bleeding
same,Clinical observations,"IV 3.86 mg/kg, one animal in arm 2 and both animals in arm 3",vomited immediately after the IV injection
same,Clinical findings,"SC, resolved by ~24 hours post-dose",red discoloration of the skin at the venipuncture and administration sites and bruising at sites of injection and inguinal areas
same,Tolerability,"all doses, IM, IV, SC",well tolerated
same,Time to peak level,[2]; 1.0 mg/kg SC,15 min
same,Time to peak blood levels,[2]; IM,≤ 5 min
same,T1/2,[2]; IM 1.00 mg/kg,16.8 min
same,Whole blood level,"[2]; IM 1.00 mg/kg, 5 minutes",3.415 µM
same,Whole blood level,"[2]; IM 1.00 mg/kg, 15 minutes",2.118 µM
same,Whole blood level,"[2]; IM 1.00 mg/kg, 30 minutes",0.164 µM
same,Whole blood level,"[2]; IM 1.00 mg/kg, 45 minutes",0.236 µM
same,Whole blood level,"[2]; IM 1.00 mg/kg, 120 minutes",< 0.008 µM
same,Whole blood level,"[2]; IM 1.00 mg/kg, 270 minutes",< 0.007 µM
same,Bioavailability,[2]; IM 1.00 mg/kg,1.2
same,T1/2,[2]; IM 1.93 mg/kg,16.8 min
same,Whole blood level,"[2]; IM 1.93 mg/kg, 5 minutes",3.796 µM
same,Whole blood level,"[2]; IM 1.93 mg/kg, 15 minutes",3.692 µM
same,Whole blood level,"[2]; IM 1.93 mg/kg, 30 minutes",0.297 µM
same,Whole blood level,"[2]; IM 1.93 mg/kg, 45 minutes",0.333 µM
same,Whole blood level,"[2]; IM 1.93 mg/kg, 120 minutes",0.008 µM
same,Whole blood level,"[2]; IM 1.93 mg/kg, 270 minutes",< 0.007 µM
same,Bioavailability,[2]; IM 1.93 mg/kg,0.80
same,T1/2,[2]; IM 3.86 mg/kg,31.8 min
same,Whole blood level,"[2]; IM 3.86 mg/kg, 5 minutes",16.009 µM
same,Whole blood level,"[2]; IM 3.86 mg/kg, 15 minutes",8.783 µM
same,Whole blood level,"[2]; IM 3.86 mg/kg, 30 minutes",0.837 µM
same,Whole blood level,"[2]; IM 3.86 mg/kg, 45 minutes",0.952 µM
same,Whole blood level,"[2]; IM 3.86 mg/kg, 120 minutes",0.016 µM
same,Whole blood level,"[2]; IM 3.86 mg/kg, 270 minutes",< 0.007 µM
same,Bioavailability,[2]; IM 3.86 mg/kg,0.88
same,Time to peak levels,"[2]; IM and SC, all doses except 1.0 mg/kg SC",≤ 5 min
same,Time to peak blood levels,[2]; SC,≤ 5 min
same,T1/2,[2]; SC 1.00 mg/kg,33.6 min
same,Whole blood level,"[2]; SC 1.00 mg/kg, 5 minutes",0.746 µM
same,Whole blood level,"[2]; SC 1.00 mg/kg, 15 minutes",0.819 µM
same,Whole blood level,"[2]; SC 1.00 mg/kg, 30 minutes",0.497 µM
same,Whole blood level,"[2]; SC 1.00 mg/kg, 45 minutes",0.241 µM
same,Whole blood level,"[2]; SC 1.00 mg/kg, 120 minutes",0.077 µM
same,Bioavailability,[2]; SC 1.00 mg/kg,0.55
same,T1/2,[2]; SC 1.93 mg/kg,24.6 min
same,Whole blood level,"[2]; SC 1.93 mg/kg, 5 minutes",3.445 µM
same,Whole blood level,"[2]; SC 1.93 mg/kg, 15 minutes",3.056 µM
same,Whole blood level,"[2]; SC 1.93 mg/kg, 30 minutes",1.295 µM
same,Whole blood level,"[2]; SC 1.93 mg/kg, 45 minutes",0.551 µM
same,Whole blood level,"[2]; SC 1.93 mg/kg, 120 minutes",0.104 µM
same,Bioavailability,[2]; SC 1.93 mg/kg,0.78
same,T1/2,[2]; SC 3.86 mg/kg,23.4 min
same,Whole blood level,"[2]; SC 3.86 mg/kg, 5 minutes",6.036 µM
same,Whole blood level,"[2]; SC 3.86 mg/kg, 15 minutes",5.310 µM
same,Whole blood level,"[2]; SC 3.86 mg/kg, 30 minutes",3.523 µM
same,Whole blood level,"[2]; SC 3.86 mg/kg, 45 minutes",1.098 µM
same,Whole blood level,"[2]; SC 3.86 mg/kg, 120 minutes",0.225 µM
same,Bioavailability,[2]; SC 3.86 mg/kg,0.60
same,"Reductions in hematocrit, assessment",[3],considered consistent with the blood drawing from the animals
same,"Platelet counts, trend",[3]; possible exception animal 4 at 1.93 mg/kg IM,did not demonstrate obvious drug-related trends by dose or time after administration
same,"Difference in RUC-4 IC50, citrate versus heparin and PPACK",[4]; lower IC50 in PRP from citrate-anticoagulated blood,approximately twofold
same,IC50,"[4]; read-out: RUC-4 IC50, 20 µM TRAP, blood anticoagulated with PPACK (0.3 mM), n = 4",122 ± 17 nM
same,IC50,"[4]; read-out: RUC-4 IC50, 20 µM TRAP, blood anticoagulated with heparin (15.8 U/ml), n = 4",111 ± 7 nM
same,IC50,"[4]; read-out: RUC-4 IC50, 20 µM TRAP, blood anticoagulated with sodium citrate (0.38%), n = 4",66 ± 25 nM
same,IC50,"[4]; read-out: RUC-4 IC50, ADP 20 µM, blood anticoagulated with PPACK (0.1 mM), n = 5",102 ± 22 nM
same,IC50,"[4]; read-out: RUC-4 IC50, ADP 20 µM, blood anticoagulated with sodium citrate (0.38%), n = 5",54 ± 13 nM
same,IC50,"[4]; read-out: RUC-4 IC50, ADP (5 µM), aspirin (0.83 mM), mean of 5 patients",37 nM
same,IC50,"[4]; read-out: RUC-4 IC50, ADP (5 µM), aspirin (0.83 mM), patient 1",41 nM
same,IC50,"[4]; read-out: RUC-4 IC50, ADP (5 µM), aspirin (0.83 mM), patient 2",33 nM
same,IC50,"[4]; read-out: RUC-4 IC50, ADP (5 µM), aspirin (0.83 mM), patient 3",32 nM
same,IC50,"[4]; read-out: RUC-4 IC50, ADP (5 µM), aspirin (0.83 mM), patient 4",43 nM
same,IC50,"[4]; read-out: RUC-4 IC50, ADP (5 µM), aspirin (0.83 mM), patient 5",37 nM
same,IC50,"[4]; read-out: RUC-4 IC50, ADP (5 µM), vehicle, mean of 5 patients",40 nM
same,IC50,"[4]; read-out: RUC-4 IC50, ADP (5 µM), vehicle, patient 1",52 nM
same,IC50,"[4]; read-out: RUC-4 IC50, ADP (5 µM), vehicle, patient 2",38 nM
same,IC50,"[4]; read-out: RUC-4 IC50, ADP (5 µM), vehicle, patient 3",34 nM
same,IC50,"[4]; read-out: RUC-4 IC50, ADP (5 µM), vehicle, patient 4",47 nM
same,IC50,"[4]; read-out: RUC-4 IC50, ADP (5 µM), vehicle, patient 5",31 nM
same,IC50,"[4]; read-out: RUC-4 IC50, arachidonic acid (1.5 mM), vehicle, mean of 5 patients",61 nM
same,IC50,"[4]; read-out: RUC-4 IC50, arachidonic acid (1.5 mM), vehicle, patient 1",67 nM
same,IC50,"[4]; read-out: RUC-4 IC50, arachidonic acid (1.5 mM), vehicle, patient 2",52 nM
same,IC50,"[4]; read-out: RUC-4 IC50, arachidonic acid (1.5 mM), vehicle, patient 3",41 nM
same,IC50,"[4]; read-out: RUC-4 IC50, arachidonic acid (1.5 mM), vehicle, patient 4",72 nM
same,IC50,"[4]; read-out: RUC-4 IC50, arachidonic acid (1.5 mM), vehicle, patient 5",71 nM
same,IC50,"[4]; read-out: RUC-4 IC50 for ADP-induced aggregation, ADP 5 µM, aspirin-treated platelets (0.83 mM), citrated PRP",37 ± 5 nM
same,Average inhibition of the initial slope of platelet aggregation in the two animals tested,"[5]; IM 1.00 mg/kg, 30 minutes",b (Values of whole blood RUC-4 levels corresponding to an average of >80% inhibition of the initial slope of platelet aggregation in the two animals tested.)
same,Average inhibition of the initial slope of platelet aggregation in the two animals tested,"[5]; IM 1.00 mg/kg, 120 minutes",c (Values of whole blood RUC-4 levels corresponding to an average of 0%–80% inhibition of the initial slope of platelet aggregation in the two animals tested.)
same,Average inhibition of the initial slope of platelet aggregation in the two animals tested,"[5]; IM 1.00 mg/kg, 270 minutes",c (Values of whole blood RUC-4 levels corresponding to an average of 0%–80% inhibition of the initial slope of platelet aggregation in the two animals tested.)
same,Average inhibition of the initial slope of platelet aggregation in the two animals tested,"[5]; IM 1.93 mg/kg, 30 minutes",b (Values of whole blood RUC-4 levels corresponding to an average of >80% inhibition of the initial slope of platelet aggregation in the two animals tested.)
same,Average inhibition of the initial slope of platelet aggregation in the two animals tested,"[5]; IM 1.93 mg/kg, 120 minutes",b (Values of whole blood RUC-4 levels corresponding to an average of >80% inhibition of the initial slope of platelet aggregation in the two animals tested.)
same,Average inhibition of the initial slope of platelet aggregation in the two animals tested,"[5]; IM 1.93 mg/kg, 270 minutes",c (Values of whole blood RUC-4 levels corresponding to an average of 0%–80% inhibition of the initial slope of platelet aggregation in the two animals tested.)
same,Average inhibition of the initial slope of platelet aggregation in the two animals tested,"[5]; IM 3.86 mg/kg, 30 minutes",b (Values of whole blood RUC-4 levels corresponding to an average of >80% inhibition of the initial slope of platelet aggregation in the two animals tested.)
same,Average inhibition of the initial slope of platelet aggregation in the two animals tested,"[5]; IM 3.86 mg/kg, 120 minutes",b (Values of whole blood RUC-4 levels corresponding to an average of >80% inhibition of the initial slope of platelet aggregation in the two animals tested.)
same,Average inhibition of the initial slope of platelet aggregation in the two animals tested,"[5]; IM 3.86 mg/kg, 270 minutes",c (Values of whole blood RUC-4 levels corresponding to an average of 0%–80% inhibition of the initial slope of platelet aggregation in the two animals tested.)
same,Inhibition of the initial slope of aggregation in response to ADP,"[5]; IM, all samples with whole blood RUC-4 concentration ≥ ~8 nM",> 80%
same,Inhibition of the initial slope of ADP-induced aggregation,"[5]; IM, all three doses (1.0, 1.93, 3.86 mg/kg), 30 minutes post-dosing",> 80%
